Measured values: ChEMBL document CHEMBL4351007, “Synthesis and biological evaluation of (1,2,4)triazole[4,3-a]pyridine derivatives as potential therapeutic agents for concanavalin A-induced hepatitis” (Eur J Med Chem, 2019)
Calls of active or inactive are those of the source. No cut-off for these calls is given here.

Key:
RAW264.7 [1] = assay: Antiinflammatory activity in mouse RAW264.7 cells assessed as LPS-induced nitric oxide level at 20 uM preincubated for 1 hr followed by LPS treatment and measured after 23 hrs by Griess reagent based assay (reference value: 96.06 to 102.81%); type: functional
Procedure, shortened: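 RAW264.7 cells seeded at 1 × 10^5/mL and left overnight. Compound (20 μM) added 1 h before LPS at 1 μg/mL, then 23 h more incubation. Nitrite in supernatant read with Griess reagent at 540 nm and expressed as NO relative to the LPS-only wells (%).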

L02 = assay: Cytotoxicity against human LO2 cells assessed as cell viability at 20 uM measured after 24 hrs by MTT assay; type: cell-based; details: l02, 24 h
Procedure, shortened: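 LO2 human liver cells (1.5–5 × 10^3 per well) seeded overnight, then exposed to compound for 24 h. MTT (5 mg/mL stock) added for 2–4 h at 37 °C. Formazan dissolved in DMSO and absorbance read at 570 nm. Three replicate experiments.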

RAW264.7 [2] = assay: Inhibition of MCP-1 mediated chemotaxis in mouse RAW264.7 cells at 20 uM measured after 3 hrs by light microscopic analysis relative to control; type: functional; details: for inhibition at 20 µM: RAW264.7, 3 h
Procedure, shortened: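 RAW264.7 cells serum-starved for 3 h, then placed in the upper Transwell chamber in 0.5% BSA medium with compound (20 μM) or DMSO. Lower chamber held 200 ng/mL MCP-1. After 3 h at 37 °C, migrated cells fixed, crystal violet-stained and counted in randomly chosen fields. Inhibitory rate = 1 − N1/(N1+N2); three chambers per condition.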

[3] = molecular target: Transcription factor p65 (Mus musculus) (UniProt Q04207); assay: Inhibition of Con A-induced NF-kappaB p65 translocation in mouse RAW264.7 cells incubated for 22 hrs by DAPI staining based laser scanning confocal microscopic analysis; type: cell-based
Chain of Transcription factor p65 (Mus musculus) (Q04207 whole entry): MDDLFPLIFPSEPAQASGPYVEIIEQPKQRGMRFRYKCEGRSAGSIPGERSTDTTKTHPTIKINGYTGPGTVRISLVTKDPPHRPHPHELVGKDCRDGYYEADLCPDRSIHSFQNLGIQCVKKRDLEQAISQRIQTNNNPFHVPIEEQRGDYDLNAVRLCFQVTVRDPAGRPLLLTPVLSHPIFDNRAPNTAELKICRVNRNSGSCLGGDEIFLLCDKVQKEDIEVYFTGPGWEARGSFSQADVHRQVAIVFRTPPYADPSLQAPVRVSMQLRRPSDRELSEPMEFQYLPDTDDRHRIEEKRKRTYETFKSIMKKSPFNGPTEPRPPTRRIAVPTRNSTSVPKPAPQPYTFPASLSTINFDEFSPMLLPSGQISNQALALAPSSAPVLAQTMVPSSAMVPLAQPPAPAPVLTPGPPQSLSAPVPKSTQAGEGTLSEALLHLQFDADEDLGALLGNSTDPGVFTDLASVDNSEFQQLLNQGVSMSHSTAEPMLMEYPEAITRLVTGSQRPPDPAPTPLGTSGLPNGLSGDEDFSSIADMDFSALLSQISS
Procedure, shortened: (§1)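 RAW264.7 cells (2×10^4/well) seeded overnight and stimulated for 2 h with Con A (0.6 μM) or LPS (1 μg/mL), then compound at various concentrations for 22 h. Cells fixed in paraformaldehyde, permeabilized with Triton X-100 and blocked in BSA. Stained with anti-p65 and FITC secondary antibody, nuclei with DAPI; imaged by confocal microscopy.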

[4] = molecular target: Transcription factor p65 (Mus musculus) (UniProt Q04207); assay: Inhibition of LPS-induced NF-kappaB p65 translocation in mouse RAW264.7 cells incubated for 22 hrs by DAPI staining based laser scanning confocal microscopic analysis; type: cell-based; procedure, shortened: as §1
RAW264.7 [5] = assay: Antiinflammatory activity against mouse RAW264.7 assessed as decrease in Con-A induced TNF-alpha mRNA expression level at 1 uM measured after 22 hrs by RT-PCR analysis; type: functional, cell-based
Procedure, shortened: (§2)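 RAW264.7 macrophages (DMEM, 10% FBS, 37 °C, 5% CO2) pretreated with Con A for 2 h, then compound at 1 μM for a further 22 h. mRNA quantified by SYBR real-time PCR (95 °C 30 s; 40 cycles of 95 °C 5 s, 60 °C 20 s), normalized to GAPDH, run in triplicate; mean ± SD, n=5.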

RAW264.7 [6] = assay: Antiinflammatory activity against mouse RAW264.7 assessed as decrease in Con-A induced INF-gamma mRNA expression level at 1 uM measured after 22 hrs by RT-PCR analysis; type: functional, cell-based; procedure, shortened: as §2
RAW264.7 [7] = assay: Antiinflammatory activity against mouse RAW264.7 assessed as decrease in Con-A induced IL-6 mRNA expression level at 1 uM measured after 22 hrs by RT-PCR analysis; type: functional, cell-based; procedure, shortened: as §2
RAW264.7 [8] = assay: Antiinflammatory activity against mouse RAW264.7 assessed as decrease in Con-A induced […] IL-10 expression level at 1 uM measured after 22 hrs by RT-PCR analysis; type: functional, cell-based; procedure, shortened: as §2
Mus musculus [9] = assay: Antiinflammatory activity in mouse model of Con-A induced autoimmune hepatitis assessed as decrease in serum ALT level at 100 mg/kg, ip measured after 12 hrs relative to control; type: functional; design: scale not given: the % may be the effect or the level left
Procedure, shortened: (§3)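 Female BALB/c mice, 6–8 weeks old, SPF housing. Con A 20 mg/kg given i.v., then compound 100 mg/kg i.p. in 40% PEG 400/60% saline; model group received vehicle. Killed at 12 h. Plasma ALT and AST measured on an automatic analyzer. Mean ± SD, n=5; ANOVA with Tukey's test.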

Mus musculus [10] = assay: Antiinflammatory activity in mouse model of Con-A induced autoimmune hepatitis assessed as decrease in serum AST level at 100 mg/kg, ip measured after 12 hrs relative to control; type: functional; design: scale not given: the % may be the effect or the level left; procedure, shortened: as §3
Mus musculus [11] = species on record: Mus musculus; assay: Hepatoprotective activity in mouse model of Con-A induced autoimmune hepatitis assessed as reduction in Con-A induced CD4-positive cells infiltration by […] microscopic analysis; type: functional, organism-based
Procedure, shortened: (§4)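 Livers collected 12 h after Con A 20 mg/kg i.v. plus compound 100 mg/kg i.p. Tissue formalin-fixed, paraffin-embedded and cut into 4–5 μm sections. Sections stained with H&E for light microscopy; further sections immunostained for CD4, CD11b and F4/80 and imaged by fluorescence microscopy.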

Mus musculus [12] = species on record: Mus musculus; assay: Hepatoprotective activity in mouse model of Con-A induced autoimmune hepatitis assessed as decrease in necrosis of hepatocytes by H and E staining based […] microscopic analysis; type: functional, organism-based; procedure, shortened: as §4
Mus musculus [13] = species on record: Mus musculus; assay: Hepatoprotective activity in mouse model of Con-A induced autoimmune hepatitis assessed as reduction in Con-A induced F4/80-positive cells infiltration by […] microscopic analysis; type: functional, organism-based; procedure, shortened: as §4
Mus musculus [14] = species on record: Mus musculus; assay: Hepatoprotective activity in mouse model of Con-A induced autoimmune hepatitis assessed as reduction in Con-A induced CD11b-positive cells infiltration by […] microscopic analysis; type: functional, organism-based; procedure, shortened: as §4
Mus musculus [15] = assay: Antiinflammatory activity in mouse model of Con-A induced autoimmune hepatitis assessed as of MDSC accumulation at 100 mg/kg by flow cytometry analysis (reference value: 11.31%); type: functional
Procedure, shortened: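 Female BALB/c mice given Con A 20 mg/kg i.v. plus compound 100 mg/kg i.p. (PEG 400/saline vehicle), livers taken at 12 h. Liver single-cell suspensions prepared by mechanical disruption and 1 mg/mL collagenase I digestion, with red cells lysed. 1×10^6 cells stained for CD11b and Gr-1; MDSC percentage determined by flow cytometry.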

| SMILES | Activity (RAW264.7 [1]) [%] | Activity (L02) | further results |
| --- | --- | --- | --- |
| CC(=O)Nc1cc(-c2ccccc2)cn2c(C)nnc12 | 44.71 | Non-Toxic | – |
| CCS(=O)(=O)Nc1cc(-c2cccc(C(F)(F)F)c2)cn2c(C)nnc12 | 27.18 | Non-Toxic | – |
| Cc1nnc2c(NC(=O)c3cccc(C(F)(F)F)c3)cc(-c3ccc(Cl)cc3)cn12 | 30.98 | Non-Toxic | – |
| O=C1NC(=O)/C(=C/c2ccc3nccnc3c2)S1 | – | – | inhibition at 20 µM (RAW264.7 [2]): 40.5% |
| CC(=O)Nc1cc(-c2ccccc2-c2ccccc2)cn2c(C)nnc12 | 49.03 | Non-Toxic | – |
| CCS(=O)(=O)Nc1cc(-c2ccccc2)cn2c(C)nnc12 | 44.44 | Non-Toxic | – |
| CC(=O)Nc1cc(-c2ccccc2C(F)(F)F)cn2c(C)nnc12 | 42.36 | Non-Toxic | – |
| CCS(=O)(=O)Nc1cc(-c2cc(Cl)ccc2OCc2ccccc2)cn2c(C)nnc12 | 26.01 | Non-Toxic | inhibition (RAW264.7 [2]): Active |
| COc1ccc(C)cc1-c1cc(NC(C)=O)c2nnc(C)n2c1 | 58.83 | Non-Toxic | – |
| CCS(=O)(=O)Nc1cc(-c2ccccc2-c2ccccc2)cn2c(C)nnc12 | 62.68 | Non-Toxic | – |
| CCS(=O)(=O)Nc1cc(-c2ccccc2C(F)(F)F)cn2c(C)nnc12 | 58.67 | Non-Toxic | – |
| CCCOc1ccc(Cl)cc1-c1cc(NC(=O)c2ccccc2F)c2nnc(C)n2c1 | 77.73 | Non-Toxic | – |
| CCS(=O)(=O)Nc1cccc(-c2cc([N+](=O)[O-])c3nnc(C)n3c2)c1 | 26.74 | Non-Toxic | – |
| CCS(=O)(=O)Nc1cc(-c2ccccc2Cl)cn2c(C)nnc12 | 152.42 | Non-Toxic | – |
| CCS(=O)(=O)Nc1cccc(-c2cc(NC(C)=O)c3nnc(C)n3c2)c1 | 64.96 | Non-Toxic | – |
| CCCOc1ccc(Cl)cc1-c1cc(NC(C)=O)c2nnc(C)n2c1 | 49.05 | Non-Toxic | – |
| CC(=O)Nc1cc(-c2cc(Cl)ccc2OCc2ccccc2)cn2c(C)nnc12 | 27.05 | Non-Toxic | – |
| Cc1nnc2c(NC(=O)c3ccc(F)cc3)cc(-c3ccc(Cl)cc3)cn12 | 42.88 | Non-Toxic | – |

| SMILES | Activity (RAW264.7 [1]) [%] | Activity (L02) | further results |
| --- | --- | --- | --- |
| COc1ncccc1-c1cc(NC(C)=O)c2nnc(C)n2c1 | 54.04 | Non-Toxic | – |
| CCS(=O)(=O)Nc1cccc(-c2cc(NS(=O)(=O)CC)c3nnc(C)n3c2)c1 | 41.19 | Non-Toxic | – |
| CC(=O)Nc1cc(-c2cccc(OC(F)(F)F)c2)cn2c(C)nnc12 | 49.52 | Non-Toxic | – |
| CCOc1cc(F)ccc1-c1cc(NC(=O)C2CCCCC2)c2nnc(C)n2c1 | 37.8 | Non-Toxic | inhibition (RAW264.7 [2]): Active |
| CC(=O)Nc1cc(-c2ccccc2Cl)cn2c(C)nnc12 | 48.41 | Non-Toxic | – |
| CCS(=O)(=O)Nc1cc(-c2cccnc2OC)cn2c(C)nnc12 | 49.93 | Non-Toxic | – |
| CCS(=O)(=O)Nc1cc(-c2cc(C)ccc2OC)cn2c(C)nnc12 | 45.48 | Non-Toxic | – |
| CCOc1cc(F)ccc1-c1cc(NC(C)=O)c2nnc(C)n2c1 | 65.85 | Non-Toxic | – |
| CCOc1ccc(C)cc1-c1cc(NC(C)=O)c2nnc(C)n2c1 | 32.07 | Non-Toxic | – |
| CC(=O)Nc1cc(-c2ccc(CN3CCOCC3)cc2)cn2c(C)nnc12 | 42.4 | Non-Toxic | – |
| CCOc1cc(F)ccc1-c1cc(NS(=O)(=O)CC)c2nnc(C)n2c1 | 34.85 | Non-Toxic | – |
| COc1ccc(F)cc1-c1cc(NC(=O)c2ccc(OCc3ccccc3)cc2Cl)c2nnc(C)n2c1 | 32.06 | Non-Toxic | – |
| CC(=O)Nc1cc(-c2ccccc2F)cn2c(C)nnc12 | 83.06 | Non-Toxic | – |
| CCS(=O)(=O)Nc1cc(-c2ccccc2OCc2ccccc2)cn2c(C)nnc12 | 72.57 | Non-Toxic | – |
| COc1ncccc1-c1cc(NC(=O)C2CCCCC2)c2nnc(C)n2c1 | 49.99 | Non-Toxic | – |
| COc1cccc(-c2cc(NC(C)=O)c3nnc(C)n3c2)c1 | 55.3 | Non-Toxic | – |
| CCOc1ccc(C(=O)Nc2cc(-c3cc(F)ccc3OC)cn3c(C)nnc23)cc1 | 28.01 | Non-Toxic | Activity [3]: Dose-dependent effect; inhibition at 20 µM (RAW264.7 [2]): 52.6%; inhibition [4]: Dose-dependent effect; Activity (RAW264.7 [5]): Active; Activity (RAW264.7 [6]): Active; Activity (RAW264.7 [7]): Active; Activity (RAW264.7 [8]): Active; Activity (Mus musculus [9]): 65.39%; Activity (Mus musculus [10]): 52.52%; Activity (Mus musculus [11]): Active; Activity (Mus musculus [12]): Active; Activity (Mus musculus [13]): Active; Activity (Mus musculus [14]): Active; Activity (Mus musculus [15]): 8.39% |
| COc1ccc(F)cc1-c1cc(NC(=O)c2c(F)cccc2F)c2nnc(C)n2c1 | 61.96 | Non-Toxic | – |
